Assay results as given in PMC3217223 (Bioorganic & Medicinal Chemistry, 2009).
Structures can show the parent of a compound that is named as a salt.

How the values were obtained:
NMDA receptors = type: cell-based; conditions: for NMDA receptor antagonism (in words): cerebellar granule neurons, glutamate or NMDA 100 μM + glycine 10 μM
[1] = system: bloodstream form T. brucei (strain 427); experiment: T. brucei culturing and drug test; type: cell-based, Trypanosoma brucei; conditions: for Trypanocidal activity (in words): at concentrations up to 5 mg mL^−1; for Trypanocidal properties (in words): bloodstream form T. brucei
In short: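 Parasites were kept at 37 °C in modified Iscove's medium (pH 7.4) and grown for 48 h with a range of test compound concentrations. Cell density at each concentration was counted by hemocytometer and expressed as percent of untreated control growth. Concentrations giving 50% and 90% growth inhibition (IC₅₀, IC₉₀) were determined. Run in triplicate.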

[2] = system: herpes simplex virus type 1; type: cell-based; conditions: microscopy and MTS assay
[3] = system: herpes simplex virus type 2; type: cell-based; conditions: microscopy and MTS assay
vaccinia virus = type: cell-based
feline coronavirus = type: cell-based; conditions: microscopy and MTS assay
parainfluenza-3 virus = type: cell-based; conditions: microscopy and MTS assay
[4] = system: respiratory syncytial virus; type: cell-based; conditions: microscopy and MTS assay
[5] = system: vesicular stomatitis virus; type: cell-based
sindbis virus = type: cell-based; conditions: microscopy and MTS assay
Punta Toro virus = type: cell-based; conditions: microscopy and MTS assay
Coxsackievirus B4 = type: cell-based; conditions: microscopy and MTS assay
Reovirus-1 = type: cell-based; conditions: microscopy and MTS assay
influenza virus A/H1N1 = type: cell-based, influenza virus A/Puerto Rico/8/34 (H1N1); conditions: influenza virus A/H1N1 (A/Puerto Rico/8/34); microscopy and MTS assay
influenza virus A/H3N2 = type: cell-based, influenza virus A/Hong Kong/7/87 (H3N2); conditions: influenza virus A/H3N2 (A/Hong Kong/7/87); microscopy and MTS assay
influenza virus B = type: cell-based, influenza virus B/Hong Kong/5/72; conditions: influenza virus B (B/Hong Kong/5/72); microscopy and MTS assay

Row | SMILES | NMDA receptor antagonism (in words) (NMDA receptors) | Trypanocidal activity (in words) [1] | Antiviral activity [2] | Antiviral activity [3] | Antiviral activity (vaccinia virus) | Antiviral activity (feline coronavirus) | Antiviral activity (parainfluenza-3 virus) | Antiviral activity [4] | Antiviral activity [5] | Antiviral activity (sindbis virus) | Antiviral activity (Punta Toro virus) | Antiviral activity (Coxsackievirus B4) | Antiviral activity (Reovirus-1) | Antiviral activity (influenza virus A/H1N1) | Antiviral activity (influenza virus A/H3N2) | Antiviral activity (influenza virus B) | further results
1 | c1ccc(CNC23CC4CC(CC(C4)O2)C3)cc1 [Compound 2a, N-Benzyl(2-oxaadamant-1-yl)amine hydrochloride] | inactive | no activity | None of the tested compounds displayed activity | None of the tested compounds displayed activity | None of the tested compounds displayed activity | None of the tested compounds displayed activity | None of the tested compounds displayed activity | None of the tested compounds displayed activity | None of the tested compounds displayed activity | None of the tested compounds displayed activity | None of the tested compounds displayed activity | None of the tested compounds displayed activity | None of the tested compounds displayed activity | none of the compounds was found to be active | none of the compounds was found to be active | none of the compounds was found to be active | 
2 | c1ccc(CCNC23CC4CC(CC(C4)O2)C3)cc1 [Compound 2b, N-(2-Phenylethyl)(2-oxaadamant-1-yl)amine hydrochloride] |  | no activity |  |  |  |  |  |  |  |  |  |  |  |  |  |  | 
3 | CN(Cc1ccccc1)C12CC3CC(CC(C3)O1)C2 [Compound 3a, N-Benzyl-N-methyl(2-oxaadamant-1-yl)amine] | inactive | no activity |  |  |  |  |  |  |  |  |  |  |  |  |  |  | 
4 | CN(CCc1ccccc1)C12CC3CC(CC(C3)O1)C2 [Compound 3b, N-Methyl-N-(2-phenylethyl)(2-oxaadamant-1-yl)amine hydrochloride] |  | no activity |  |  |  |  |  |  |  |  |  |  |  |  |  |  | 
5 | CNC12CC3CC(CC(C3)O1)C2 [Compound 4, N-Methyl(2-oxaadamant-1-yl)amine hydrochloride] | inactive | no activity | None of the tested compounds displayed activity | None of the tested compounds displayed activity | None of the tested compounds displayed activity | None of the tested compounds displayed activity | None of the tested compounds displayed activity | None of the tested compounds displayed activity | None of the tested compounds displayed activity | None of the tested compounds displayed activity | None of the tested compounds displayed activity | None of the tested compounds displayed activity | None of the tested compounds displayed activity | none of the compounds was found to be active | none of the compounds was found to be active | none of the compounds was found to be active | 
6 | c1ccc(CN(Cc2ccccc2)C23CC4CC(CC(C4)O2)C3)cc1 [Compound 8, N,N-Dibenzyl(2-oxaadamant-1-yl)amine] | inactive | no activity |  |  |  |  |  |  |  |  |  |  |  |  |  |  | 
7 | CC12CC3CC(C1)CC(N)(C3)O2 [Compound 10a, (3-Methyl-2-oxaadamant-1-yl)amine hydrochloride] | inactive |  |  |  |  |  |  |  |  |  |  |  |  |  |  |  | 
8 | NC12CC3CC(C1)CC(c1ccccc1)(C3)O2 [Compound 10c, (3-Phenyl-2-oxaadamant-1-yl)amine hydrochloride] | only a weak NMDA receptor antagonist |  | None of the tested compounds displayed activity | None of the tested compounds displayed activity | None of the tested compounds displayed activity | None of the tested compounds displayed activity | None of the tested compounds displayed activity | None of the tested compounds displayed activity | None of the tested compounds displayed activity | None of the tested compounds displayed activity | None of the tested compounds displayed activity | None of the tested compounds displayed activity | None of the tested compounds displayed activity | none of the compounds was found to be active | none of the compounds was found to be active | none of the compounds was found to be active | 
9 | NC12CC3CC(C1)CC(C1CCCCC1)(C3)O2 [Compound 10d, (3-cyclohexyl-2-oxaadamant-1-yl)amine hydrochloride] |  |  | None of the tested compounds displayed activity | None of the tested compounds displayed activity | None of the tested compounds displayed activity | None of the tested compounds displayed activity | None of the tested compounds displayed activity | None of the tested compounds displayed activity | None of the tested compounds displayed activity | None of the tested compounds displayed activity | None of the tested compounds displayed activity | None of the tested compounds displayed activity | None of the tested compounds displayed activity | none of the compounds was found to be active | none of the compounds was found to be active | none of the compounds was found to be active | 
10 | CN(C)C12CC3CC(CC(C)(C3)O1)C2 [Compound 11a, N,N-Dimethyl(3-methyl-2-oxaadamant-1-yl)amine hydrochloride] | inactive |  |  |  |  |  |  |  |  |  |  |  |  |  |  |  | Trypanocidal activity relative to amantadine ([1]; compared with amantadine): at least 30 times; Trypanocidal activity relative to rimantadine ([1]; compared with rimantadine): approximately twice
11 | CCN(CC)C12CC3CC(CC(CC)(C3)O1)C2 [Compound 12, N,N-Diethyl(3-ethyl-2-oxaadamant-1-yl)amine hydrochloride] |  |  |  |  |  |  |  |  |  |  |  |  |  |  |  |  | Potency as NMDA receptor antagonist relative to amantadine (NMDA receptors; compared with amantadine): seven times more potent than amantadine; Potency as NMDA receptor antagonist relative to memantine (NMDA receptors; compared with memantine): ten times less potent than memantine
12 | CCC12CC3CC(C1)CC(NCc1ccccc1)(C3)O2 [Compound 13, N-Benzyl(3-ethyl-2-oxaadamant-1-yl)amine hydrochloride] |  |  |  |  |  |  |  |  |  |  |  |  |  |  |  |  | Trypanocidal properties (in words) [1]: no significant trypanocidal properties
13 | CCC12CC3CC(C1)CC(NC)(C3)O2 [Compound 15, N-Methyl(3-ethyl-2-oxaadamant-1-yl)amine hydrochloride] |  |  | None of the tested compounds displayed activity | None of the tested compounds displayed activity | None of the tested compounds displayed activity | None of the tested compounds displayed activity | None of the tested compounds displayed activity | None of the tested compounds displayed activity | None of the tested compounds displayed activity | None of the tested compounds displayed activity | None of the tested compounds displayed activity | None of the tested compounds displayed activity | None of the tested compounds displayed activity | none of the compounds was found to be active | none of the compounds was found to be active | none of the compounds was found to be active | Trypanocidal properties (in words) [1]: no significant trypanocidal properties
